Measurements as given in ChEMBL document CHEMBL4229356, “Synthesis and antikinetoplastid evaluation of bis(benzyl)spermidine derivatives” (Eur J Med Chem, 2018).
The source made the active and inactive calls. The rule behind the calls is not given here.

How the values were obtained:
[1] = tested on: Trypanosoma brucei gambiense; experiment: Trypanocidal activity against Trypanosoma brucei gambiense FeoITMAP/1893 after 72 hrs by resazurin dye based assay; type: functional, organism-based; conditions: FeoITMAP/1893, 72 h
In short: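 T. b. gambiense Feo was grown in supplemented IMDM with 10% FBS. Cells at 4.10⁴/mL were exposed 72 h at 37 °C, 5% CO2 in the dark to two-fold dilutions. Resazurin (450 µM solution) was added for 6 h and read at OD570/OD600. Result given as IC50; pentamidine was the reference.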

[2] = Selectivity index, ratio of CC50 for mouse RAW264.7 cells to IC50 for Trypanosoma brucei gambiense FeoITMAP/1893; type: toxicity; conditions: read-out: Ratio CC50/IC50
[3] = tested on: Leishmania donovani; experiment: Antiparasitic activity against Leishmania donovani LV9 axenic amastigotes incubated for 72 hrs by resazurin dye based assay; type: functional, organism-based; conditions: LV9, 72 h
In short: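 LV9 axenic amastigotes were derived from promastigotes in M-199 at pH 5.5, 37 °C, 5% CO2, and used in log phase. Cells at 10⁶/mL were exposed 72 h to two-fold dilutions from 100 to 0.02 μM. Resazurin was then added for 24 h in the dark and read at OD570/OD600. IC50 is relative to excipient-only controls; miltefosine was the reference.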

[4] = tested on: Leishmania donovani; experiment: Antiparasitic activity against Leishmania donovani LV9 axenic intramacrophage amastigotes infected in mouse RAW264.7 cells incubated for 48 hrs by Sybr Green 1 dye based fluorescence assay; type: functional, organism-based; conditions: LV9, RAW264.7, 48 h
In short: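 RAW 264.7 cells at 2.10⁴/well were infected 24 h with axenic amastigotes at a 16:1 parasite to macrophage ratio, then extracellular parasites were removed. Cells were treated 48 h with two-fold dilutions from 100 µM. They were then lysed (freeze-thaw, proteinase K, 55 °C overnight) and total DNA read by SYBR Green I fluorescence against untreated infected cells. Result given as IC50.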

[5] = Cytotoxicity against mouse RAW264.7 cells assessed as reduction in cell viability after 48 hrs by resazurin assay; type: cell-based
In short: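 RAW 264.7 macrophages at 2.10⁴/well were preincubated 24 h, then exposed 48 h at 37 °C, 5% CO2 to two-fold dilutions in DMEM. Resazurin was added for 4 h in the dark and read at OD570/OD600. Result given as CC50.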

[6] = Stability in human plasma by HPLC analysis; type: ADME, cell-free; conditions: read-out: Stability
In short: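 Human plasma was diluted 10-fold in PBS and incubated with 1 mM compound solutions for 0, 2 and 12 h at 37 °C. Samples were quenched with ice-cold acetonitrile, centrifuged, filtered and analysed by C18 reversed-phase HPLC at 25 °C.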

[7] = Stability in human liver S9 fraction at 0.1 to 1 mM up to 12 hrs in presence of NADPH; type: ADME, subcellular; conditions: s9, 12 h, 1000 µM
In short: (§1)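 Pooled human liver S9 was diluted 20-fold in PBS (1 mg/ml protein). Compound solutions of 100 μM and 1 mM were incubated 0 and 12 h at 37 °C, with or without 1 mM NADPH.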

[8] = Stability in human liver S9 fraction at 0.1 to 1 mM up to 12 hrs in absence of NADPH; type: ADME, subcellular; conditions: s9, 12 h, 1000 µM; in short: as §1
[9] = tested on: Trypanosoma brucei brucei; experiment: Antitrypanosomal activity against Trypanosoma brucei brucei CMP infected in Swiss mouse assessed as change in mean survival time at 100 mg/kg, ip administered as single dose measured up to 30 days; type: functional
In short: (§2)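 Swiss mice infected ip with 10,000 T. b. brucei CMP trypanosomes, randomly grouped (six per batch), then given one ip dose of 100 or 10 mg/kg; controls received pentamidine, melarsamine or excipient. Parasitemia followed at days 2, 3, 4 and 30; deaths recorded by day post-treatment; efficacy as mean survival time minus that of excipient-treated controls (days ± SD).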

[10] = tested on: Trypanosoma brucei brucei; experiment: Antitrypanosomal activity against Trypanosoma brucei brucei CMP infected in Swiss mouse assessed as change in mean survival time at 10 mg/kg, ip administered as single dose measured up to 30 days; type: functional; in short: as §2
[11] = tested on: Mus musculus; experiment: Toxicity in Swiss mouse assessed as death at 100 mg/kg, ip administered as single dose measured up to 30 days; type: organism-based; conditions: in vivo, 720 h; in short: as §2
[12] = tested on: Mus musculus; experiment: Toxicity in Swiss mouse assessed as death at 10 mg/kg, ip administered as single dose measured up to 30 days; type: organism-based; conditions: in vivo, 720 h; in short: as §2
[13] = tested on: Leishmania donovani; experiment: Antileishmanial activity against Leishmania donovani infected in Balb/c mouse at 2 mg/kg/day, ip for 5 consecutive days; type: functional, organism-based
In short: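 Balb/c mice infected with L. donovani; 2 mg/kg/day given intraperitoneally on five consecutive days, total 10 mg/kg.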

NC1CCC(NCCCN(Cc2ccc(F)cc2)Cc2ccc(F)cc2)CC1 (stereo not drawn)
IC50 [1]: 0.4 µM
selectivity ratio [2]: 11
IC50 [3]: 44.4 µM
IC50 [4]: 12.4 µM
CC50 at 48 h [5]: 4.4 µM
half-life [6]: > 12 h
Stability [7]: Stable
Stability [8]: Stable
Survival [9]: -2.3 days
Survival [10]: 0 days
Activity [11]: Toxic
Activity [12]: Non-Toxic
Activity [13]: inactive
